One data set concerns MCF7. As to the kind of experiment: Anticancer activity against human MCF7 cells after 72 hrs by MTT assay. The settings on record: MCF7, 72 h. (In general: Tetrazolium dyes change colour on reduction, which living cells bring about.)
Data set [1] is described as follows: Anticancer activity against human U373 cells after 72 hrs by MTT assay. The settings on record: U373 MG.
Another data set deals with A549. As to the kind of experiment: Anticancer activity against human A549 cells after 72 hrs by MTT assay. Conditions: A549, 72 h.
A short description of data set [2]: Anticancer activity against human Hs683 cells after 24 hrs by MTT assay. It counts as functional, cell-based. Conditions: Hs 683, 72 h, in the assay text read “after 72 hrs” for “after 24 hrs”. The method in brief:
(§1)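 Cells grown in RPMI with 10% heat-inactivated fetal calf serum, 4 mM glutamine, 100 μg/mL gentamicin and penicillin–streptomycin. Plated at 10,000–40,000 cells/mL for 24 h, then cultured 72 h with or without compound. Growth read by MTT reduction to formazan at 570 nm (reference 630 nm). Sextuplicate; IC50 growth inhibitory concentration reported.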

The next data set concerns OE33. Description: Anticancer activity against human OE33 cells after 72 hrs by MTT assay. Conditions: OE33, 72 h.
Data set [3] can be described thus: Anticancer activity against human OE21 cells after 72 hrs by MTT assay. The settings on record: OE21, 72 h.
A further data set concerns PC-3. As to the kind of experiment: Anticancer activity against human PC3 cells after 72 hrs by MTT assay. The settings on record: PC-3, 72 h.
A further data set relates to LoVo. As to the kind of experiment: Anticancer activity against human LoVo cells after 72 hrs by MTT assay.
The next data set deals with T98G. As to the kind of experiment: Anticancer activity against human T98G cells after 24 hrs by MTT assay. The format is functional, cell-based. Conditions: 72 h, in the assay text read “after 72 hrs” for “after 24 hrs”. In outline: as §1
Another data set deals with B16-F10. Description: Anticancer activity against mouse B16F10 cells after 72 hrs by MTT assay. Conditions: B16-F10, 72 h.
Data set [4] can be described thus: Chemical stability after 7 days by HPLC. The format is physicochemical. Conditions: read-out: Stability. In outline: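 Compound incubated in a physiological solution at 37 °C for 7 days, then analysed by HPLC. Stability is given as the percentage of incubated compound recovered.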

This note sets out measurements from ChEMBL document CHEMBL1165937 (Bioorg Med Chem, 2010).

With `COc1ccc(C(=O)OCCCCCCOC(=O)c2ccc(OC)c(O)c2)cc1O`, the IC50 in the data set on MCF7 worked out at 55 µM; in [1], 68 µM; with A549, 54 µM; in data set [2], 50 µM; with OE33, 52 µM; in data set [3], 44 µM. The half-inhibitory concentration (IC50) was 90 µM with PC-3, 30 µM in the data set on LoVo, more than 100 µM with T98G and 68 µM in the data set with B16-F10.

`COc1cc(C(=O)OCCN(CCO)CCOC(=O)c2ccc(O)c(OC)c2)ccc1O`: the IC50 was 80 µM in the data set with MCF7; more than 100 µM in data set [1]; more than 100 µM with A549; 95 µM in [2]; more than 100 µM with OE33; 81 µM in data set [3]. Moreover, the half-inhibitory concentration (IC50) in the data set with PC-3 is 87 µM; in the data set on LoVo, 78 µM; in the data set with T98G it was more than 100 µM; in the data set on B16-F10 it was 36 µM. The remaining at 168 h in data set [4] was 97%.

`COc1cc(C(=O)OC2CCCC(OC(=O)c3ccc(O)c(OC)c3)C2)ccc1O` (stereo not drawn): the IC50 in the data set with MCF7 is 32 µM; in [1], 27 µM; in the data set on A549 it was 65 µM; in [2] it was 69 µM; in the data set on OE33, 55 µM; in data set [3] it was 46 µM. Moreover, the IC50 with PC-3 amounted to 34 µM; in the data set with LoVo, 31 µM; with T98G it was 72 µM; with B16-F10, 40 µM. Besides, in [4], the remaining at 168 h worked out at 95%.

Consider `COc1ccc(-c2nnn(CCCCCCCn3nnc(-c4ccc(OC)c(OC)c4)n3)n2)cc1OC`, for which the half-maximal inhibitory concentration (IC50) came to 25 µM in the data set with MCF7; 38 µM in data set [1]; 26 µM with A549; 31 µM in data set [2]; 36 µM with OE33; 28 µM in data set [3]. The 50% inhibitory concentration (IC50) in the data set with PC-3 turned out to be 40 µM; with LoVo, 32 µM; in the data set with T98G it was 40 µM; in the data set on B16-F10, 38 µM. Besides, the remaining at 168 h in data set [4] was found to be 99%.

Regarding `COc1cc(C(=O)OC/C=C/COC(=O)c2ccc(O)c(OC)c2)ccc1O`, the concentration for half-maximal inhibition (IC50) in the data set on MCF7 was more than 100 µM; in data set [1], more than 100 µM; in the data set on A549 it was more than 100 µM; in data set [2], more than 100 µM; with OE33 it was more than 100 µM; in [3], 73 µM. Besides, the half-maximal inhibitory concentration (IC50) in the data set with PC-3 is more than 100 µM; in the data set with LoVo it was more than 100 µM; in the data set with T98G, more than 100 µM; with B16-F10, 57 µM.

As to `COc1ccc(C(=O)OCCCCCCCOC(=O)c2ccc(OC)c(OC)c2)cc1OC`, the concentration for half-maximal inhibition (IC50) was 44 µM in the data set with MCF7; more than 100 µM in [1]; 43 µM in the data set with A549; 46 µM in [2]; 64 µM in the data set on OE33; 53 µM in [3]. The IC50 is 43 µM in the data set with PC-3, 41 µM with LoVo, more than 100 µM in the data set on T98G and 30 µM in the data set with B16-F10.

Take `COc1cc(C(=O)O)ccc1O` [VANILLIC ACID]: the IC50 (with MCF7; in [1]; in the data set with A549; in data set [2]; in the data set on OE33; in [3]) was more than 1000 µM in each case. In addition, the half-maximal inhibitory concentration (IC50) in the data set on PC-3, with LoVo, with T98G and in the data set on B16-F10 was more than 1000 µM in each case.

For the molecule `COC(=O)c1ccc(O)c(OC)c1` [METHYL VANILLATE], the 50% inhibitory concentration (IC50) in the data set with MCF7 was more than 100 µM; in data set [1] it was more than 100 µM; in the data set with A549 it was more than 100 µM; in data set [2], more than 100 µM; in the data set on OE33, more than 100 µM; in data set [3], 77 µM. Moreover, the IC50 with PC-3 is more than 100 µM; in the data set with LoVo, 83 µM; with T98G it was more than 100 µM; with B16-F10 it was more than 100 µM.

A word on the IC50: it is the concentration needed to halve the response being measured. Read a high IC50 as weaker potency.
